Test results as given in ChEMBL document CHEMBL5678806, “NMS-P937, an orally available, specific small-molecule polo-like kinase 1 inhibitor with antitumor activity in solid and hematologic malignancies” (Mol Cancer Ther, 2012).
Activity calls are given as the source filed them. No cut-off for these calls is given here.

Columns and labels:
[1] = molecular target: Hepatocyte growth factor receptor (Homo sapiens, UniProt P08581); test: Inhibition of MET (unknown origin) in presence of [gamma-33P]ATP
[2] = molecular target: Protein kinase C beta type (Homo sapiens, UniProt P05771); test: Inhibition of PKC beta (unknown origin) in presence of [gamma-33P]ATP
[3] = molecular target: Vascular endothelial growth factor receptor 2 (Homo sapiens, UniProt P35968); test: Inhibition of VEGFR2 (unknown origin) in presence of [gamma-33P]ATP
Sequence of Vascular endothelial growth factor receptor 2 (P35968 whole entry): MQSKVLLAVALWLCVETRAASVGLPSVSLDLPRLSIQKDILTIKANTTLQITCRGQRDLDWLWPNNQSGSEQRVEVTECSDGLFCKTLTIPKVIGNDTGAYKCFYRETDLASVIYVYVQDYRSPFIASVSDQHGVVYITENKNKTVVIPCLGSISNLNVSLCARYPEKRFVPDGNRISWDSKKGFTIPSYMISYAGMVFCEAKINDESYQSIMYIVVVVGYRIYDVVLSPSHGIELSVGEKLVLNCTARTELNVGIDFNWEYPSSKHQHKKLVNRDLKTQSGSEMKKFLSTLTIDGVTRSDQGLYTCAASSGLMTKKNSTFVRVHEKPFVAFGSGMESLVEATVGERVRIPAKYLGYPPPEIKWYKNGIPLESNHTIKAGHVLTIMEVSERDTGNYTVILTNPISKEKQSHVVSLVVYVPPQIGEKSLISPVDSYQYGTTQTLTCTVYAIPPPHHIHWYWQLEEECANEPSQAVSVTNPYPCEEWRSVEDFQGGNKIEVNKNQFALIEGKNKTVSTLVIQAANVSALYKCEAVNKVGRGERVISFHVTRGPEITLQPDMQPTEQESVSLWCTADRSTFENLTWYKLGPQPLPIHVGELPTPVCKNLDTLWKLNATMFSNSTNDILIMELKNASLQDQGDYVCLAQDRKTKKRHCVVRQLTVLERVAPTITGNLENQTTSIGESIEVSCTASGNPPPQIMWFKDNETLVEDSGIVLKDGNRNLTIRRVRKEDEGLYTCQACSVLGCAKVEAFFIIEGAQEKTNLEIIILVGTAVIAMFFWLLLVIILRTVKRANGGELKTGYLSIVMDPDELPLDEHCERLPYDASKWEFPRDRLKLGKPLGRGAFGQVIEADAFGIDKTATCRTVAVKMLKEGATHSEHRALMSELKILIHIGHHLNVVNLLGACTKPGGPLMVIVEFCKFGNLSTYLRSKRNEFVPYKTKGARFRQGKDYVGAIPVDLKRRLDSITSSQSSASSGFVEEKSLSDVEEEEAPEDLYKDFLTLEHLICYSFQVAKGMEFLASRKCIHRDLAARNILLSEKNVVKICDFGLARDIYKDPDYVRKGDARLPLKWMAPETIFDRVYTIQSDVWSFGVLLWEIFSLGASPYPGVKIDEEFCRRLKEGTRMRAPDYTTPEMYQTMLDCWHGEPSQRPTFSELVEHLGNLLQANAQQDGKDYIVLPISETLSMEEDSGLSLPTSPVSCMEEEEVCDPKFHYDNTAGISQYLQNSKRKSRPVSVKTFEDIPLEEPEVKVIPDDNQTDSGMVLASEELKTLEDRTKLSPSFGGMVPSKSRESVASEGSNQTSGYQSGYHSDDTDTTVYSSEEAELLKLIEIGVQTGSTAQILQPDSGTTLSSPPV

[4] = molecular target: Vascular endothelial growth factor receptor 3 (Homo sapiens, UniProt P35916); test: Inhibition of VEGFR3 (unknown origin) in presence of [gamma-33P]ATP
[5] = molecular target: CDK6/cyclin D3 (Homo sapiens) (UniProt P30281+Q00534); test: Inhibition of N-terminal His6-tagged full-length human CDK6/N-terminal GST-tagged full-length human cyclinD3 expressed in Sf21 cells assessed as residual activity at 0.1 uM relative to control
[6] = molecular target: Serine/threonine-protein kinase 17A (Homo sapiens) (UniProt Q9UEE5); test: Inhibition of N-terminal 6His-tagged recombinant full-length human DRAK1 expressed in baculovirus infected Sf21 cells assessed as residual activity at 0.1 uM relative to control
[7] = molecular target: ALK tyrosine kinase receptor (Homo sapiens) (UniProt Q9UM73); test: Inhibition of N-terminal His6-tagged recombinant human ALK (1058 to end residues) expressed in baculovirus infected Sf21 cells assessed as residual activity at 1 uM relative to control
Sequence of ALK tyrosine kinase receptor (Homo sapiens) (Q9UM73 19-1620 limits assumed): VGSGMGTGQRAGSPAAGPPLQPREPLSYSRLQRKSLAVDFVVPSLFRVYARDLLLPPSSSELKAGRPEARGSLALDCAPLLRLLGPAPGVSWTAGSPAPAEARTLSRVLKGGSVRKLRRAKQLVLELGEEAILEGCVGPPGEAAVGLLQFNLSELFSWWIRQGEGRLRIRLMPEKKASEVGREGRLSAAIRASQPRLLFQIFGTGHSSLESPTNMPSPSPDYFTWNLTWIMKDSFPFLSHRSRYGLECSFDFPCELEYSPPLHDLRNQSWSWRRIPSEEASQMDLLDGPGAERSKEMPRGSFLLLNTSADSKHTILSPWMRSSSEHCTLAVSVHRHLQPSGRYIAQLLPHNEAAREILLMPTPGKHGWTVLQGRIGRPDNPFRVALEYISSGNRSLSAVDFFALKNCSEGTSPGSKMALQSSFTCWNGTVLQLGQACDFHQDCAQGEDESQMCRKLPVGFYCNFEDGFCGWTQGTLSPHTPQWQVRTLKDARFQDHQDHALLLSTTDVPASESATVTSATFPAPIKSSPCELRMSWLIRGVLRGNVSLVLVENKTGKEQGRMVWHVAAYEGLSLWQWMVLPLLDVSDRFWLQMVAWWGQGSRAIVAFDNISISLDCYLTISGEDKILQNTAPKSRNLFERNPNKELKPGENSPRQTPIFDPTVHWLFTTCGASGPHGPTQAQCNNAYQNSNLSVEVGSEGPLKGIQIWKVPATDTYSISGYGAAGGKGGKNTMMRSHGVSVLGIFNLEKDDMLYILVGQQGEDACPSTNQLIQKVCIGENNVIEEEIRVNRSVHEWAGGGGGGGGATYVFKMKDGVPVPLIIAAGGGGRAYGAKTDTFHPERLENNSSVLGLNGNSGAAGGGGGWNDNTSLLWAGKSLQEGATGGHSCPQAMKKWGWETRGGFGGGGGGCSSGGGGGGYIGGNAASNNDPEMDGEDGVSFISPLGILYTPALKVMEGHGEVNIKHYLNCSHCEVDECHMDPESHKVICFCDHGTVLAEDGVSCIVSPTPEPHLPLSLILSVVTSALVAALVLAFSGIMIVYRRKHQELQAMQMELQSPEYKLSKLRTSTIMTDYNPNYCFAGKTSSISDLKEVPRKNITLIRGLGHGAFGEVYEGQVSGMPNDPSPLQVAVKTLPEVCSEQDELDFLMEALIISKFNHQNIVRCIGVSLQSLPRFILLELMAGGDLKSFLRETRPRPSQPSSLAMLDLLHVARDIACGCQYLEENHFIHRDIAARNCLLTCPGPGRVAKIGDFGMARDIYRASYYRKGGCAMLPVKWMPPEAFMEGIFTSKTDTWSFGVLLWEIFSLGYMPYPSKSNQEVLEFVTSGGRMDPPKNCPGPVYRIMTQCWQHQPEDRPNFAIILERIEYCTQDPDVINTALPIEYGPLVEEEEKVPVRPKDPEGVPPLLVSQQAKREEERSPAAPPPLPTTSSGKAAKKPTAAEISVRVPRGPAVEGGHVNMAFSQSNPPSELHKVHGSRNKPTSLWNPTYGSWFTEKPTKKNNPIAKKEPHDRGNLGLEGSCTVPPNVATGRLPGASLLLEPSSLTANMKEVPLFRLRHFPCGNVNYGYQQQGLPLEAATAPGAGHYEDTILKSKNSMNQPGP

[8] = molecular target: Tyrosine-protein kinase ABL2 (Mus musculus) (UniProt Q4JIM5); test: Inhibition of N-terminal His6-tagged recombinant mouse Arg (27 to end residues) expressed in Sf21 cells assessed as residual activity at 1 uM relative to control
[9] = molecular target: Mitogen-activated protein kinase kinase kinase 5 (Homo sapiens) (UniProt Q99683); test: Inhibition of N-Terminal GST and C-terminal His6-tagged recombinant human ASK1 (649 to 946 residues) expressed in E. coli cell assessed as residual activity at 1 uM relative to control
Sequence of Mitogen-activated protein kinase kinase kinase 5 (Homo sapiens) (Q99683 whole entry, the tested form may be a part, canonical isoform): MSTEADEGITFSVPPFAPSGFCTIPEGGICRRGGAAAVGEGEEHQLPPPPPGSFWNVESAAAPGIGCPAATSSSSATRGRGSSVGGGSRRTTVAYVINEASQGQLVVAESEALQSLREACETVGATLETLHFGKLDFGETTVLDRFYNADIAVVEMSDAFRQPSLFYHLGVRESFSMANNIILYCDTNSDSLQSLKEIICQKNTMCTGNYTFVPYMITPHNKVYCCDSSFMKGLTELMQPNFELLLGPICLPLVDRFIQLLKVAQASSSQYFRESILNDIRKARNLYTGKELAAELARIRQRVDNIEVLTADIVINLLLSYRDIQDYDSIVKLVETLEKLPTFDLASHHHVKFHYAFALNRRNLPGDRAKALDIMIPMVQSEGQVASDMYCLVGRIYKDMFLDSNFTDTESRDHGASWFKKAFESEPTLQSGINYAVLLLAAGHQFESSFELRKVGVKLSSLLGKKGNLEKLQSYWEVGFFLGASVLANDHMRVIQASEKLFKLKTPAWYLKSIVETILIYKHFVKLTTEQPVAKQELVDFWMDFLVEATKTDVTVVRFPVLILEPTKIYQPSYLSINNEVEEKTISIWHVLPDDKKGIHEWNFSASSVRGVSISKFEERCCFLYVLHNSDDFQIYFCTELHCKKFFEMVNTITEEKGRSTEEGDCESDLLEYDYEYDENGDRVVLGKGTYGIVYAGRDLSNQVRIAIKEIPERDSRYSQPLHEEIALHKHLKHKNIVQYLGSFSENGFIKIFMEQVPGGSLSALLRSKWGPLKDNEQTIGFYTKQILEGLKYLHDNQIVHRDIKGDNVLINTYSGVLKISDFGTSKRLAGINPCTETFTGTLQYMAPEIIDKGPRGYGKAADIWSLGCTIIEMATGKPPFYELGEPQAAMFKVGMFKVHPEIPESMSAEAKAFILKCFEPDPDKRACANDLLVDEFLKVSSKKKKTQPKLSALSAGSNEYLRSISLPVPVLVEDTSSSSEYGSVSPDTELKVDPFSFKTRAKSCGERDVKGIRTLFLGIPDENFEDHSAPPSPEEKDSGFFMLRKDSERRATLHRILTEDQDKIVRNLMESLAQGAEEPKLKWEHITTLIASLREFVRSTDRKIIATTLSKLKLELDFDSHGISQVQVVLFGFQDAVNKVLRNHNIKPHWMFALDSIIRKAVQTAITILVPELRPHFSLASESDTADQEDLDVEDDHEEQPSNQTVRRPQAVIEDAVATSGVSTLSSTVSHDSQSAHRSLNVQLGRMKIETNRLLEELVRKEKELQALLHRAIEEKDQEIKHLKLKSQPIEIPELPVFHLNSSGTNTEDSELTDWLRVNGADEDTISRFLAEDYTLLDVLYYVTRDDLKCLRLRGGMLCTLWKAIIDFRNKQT

[10] = molecular target: Casein kinase I isoform delta (Homo sapiens) (UniProt P48730); test: Inhibition of N-terminal GST-tagged recombinant human CK1delta (1 to 294 residues) expressed in E. coli assessed as residual activity at 1 uM relative to control
Sequence of Casein kinase I isoform delta (Homo sapiens) (P48730 whole entry, looked up, the tested form may be a part, canonical isoform): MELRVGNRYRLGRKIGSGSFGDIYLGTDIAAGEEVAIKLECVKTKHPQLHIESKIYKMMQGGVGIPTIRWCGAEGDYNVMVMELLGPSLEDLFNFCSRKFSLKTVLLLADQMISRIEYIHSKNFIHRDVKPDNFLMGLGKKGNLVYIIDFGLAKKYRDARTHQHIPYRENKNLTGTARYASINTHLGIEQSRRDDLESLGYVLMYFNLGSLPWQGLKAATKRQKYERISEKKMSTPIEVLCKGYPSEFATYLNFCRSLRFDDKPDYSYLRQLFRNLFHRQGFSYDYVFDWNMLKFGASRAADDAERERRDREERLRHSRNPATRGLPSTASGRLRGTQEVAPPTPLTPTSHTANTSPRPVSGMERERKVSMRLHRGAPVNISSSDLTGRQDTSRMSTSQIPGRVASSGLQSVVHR

[11] = molecular target: Tyrosine-protein kinase Mer (Homo sapiens) (UniProt Q12866); test: Inhibition of N-terminal GST-tagged recombinant human Mer (557 to 882 residues) expressed in baculovirus infected Sf21 cells assessed as residual activity at 1 uM relative to control
U-118-MG = test: Antiproliferative activity against human U-118-MG cells assessed as inhibition of cell growth incubated for 72 hrs by cell-titer glo assay; assay type: functional, cell-based
SW-620 = test: Antiproliferative activity against human SW620 cells assessed as inhibition of cell growth incubated for 72 hrs by cell-titer glo assay; assay type: functional, cell-based; conditions: SW-620, 72 h
COLO-678 = test: Antiproliferative activity against human COLO-678 cells assessed as inhibition of cell growth incubated for 72 hrs by cell-titer glo assay; assay type: functional, cell-based; conditions: COLO-678, 72 h
In short: (§1)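 Cells seeded 10,000–30,000/cm² (adherent) or 100,000/mL (suspension) in medium with 10% fetal calf serum; after 24 h treated in duplicate with serial dilutions for 72 h. Viable cells read by CellTiter-Glo luminescence; IC50 from sigmoidal fit; at least two independent experiments.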

TK-10 = test: Antiproliferative activity against human TK-10 cells assessed as inhibition of cell growth incubated for 72 hrs by cell-titer glo assay; assay type: functional, cell-based; conditions: TK-10, 72 h
RPMI-8226 = test: Antiproliferative activity against human RPMI-8226 cells assessed as inhibition of cell growth incubated for 72 hrs by cell-titer glo assay; assay type: functional, cell-based; conditions: RPMI-8226, 72 h
In short: (§2)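 Cells from ATCC or ECACC, kept in supplier-recommended medium with 1% penicillin-streptomycin at 37°C, 5% CO₂. Seeded at 10,000–30,000/cm² (adherent) or 100,000/mL (nonadherent) in medium with 10% fetal calf serum. Dosed after 24 h in duplicate with serial dilutions. Viable cells read by CellTiter-Glo 72 h later. IC50 from sigmoidal fit. At least two independent experiments.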

NCI-H2228 = test: Antiproliferative activity against human NCI-H2228 cells assessed as inhibition of cell growth incubated for 72 hrs by cell-titer glo assay; assay type: functional, cell-based; conditions: NCI-H2228, 72 h; in short: as §2
[12] = Antiproliferative activity against human A2780 ADR cells assessed as inhibition of cell growth incubated for 72 hrs by cell-titer glo assay; assay type: functional, cell-based; in short: as §1
UACC-62 = test: Antiproliferative activity against human UACC-62 cells assessed as inhibition of cell growth incubated for 72 hrs by cell-titer glo assay; assay type: functional, cell-based; conditions: UACC-62, 72 h
SK-MEL-2 = test: Antiproliferative activity against human SK-MEL-2 cells assessed as inhibition of cell growth incubated for 72 hrs by cell-titer glo assay; assay type: functional, cell-based; conditions: SK-MEL-2, 72 h
NCI-H929 = test: Antiproliferative activity against human NCI-H929 cells assessed as inhibition of cell growth incubated for 72 hrs by cell-titer glo assay; assay type: functional, cell-based; conditions: NCI-H929, 72 h; in short: as §2
[13] = Volume of distribution at steady state in Sprague-Dawley rat at 10 mg/kg, iv by LC-MS analysis; assay type: ADME, organism-based; conditions: in vivo, read-out: Vdss
[14] = Tmax in male cynomolgus monkey at 5 mg/kg, po by LC-MS analysis; assay type: ADME, organism-based, Macaca fascicularis; conditions: in vivo
A2780 [15] = test: Induction of cell cycle arrest in human A2780 cells assessed as accumulation of cells in G2/M phase by measuring PLK1 phosphorylation on Thr210 incubated for 24 hrs by Western blotting analysis; assay type: functional, cell-based; conditions: dose 0.02-0.2 µmol/L
In short: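 A2780 ovarian carcinoma cells treated 24 h with a range of concentrations, with DMSO and nocodazole controls. 20 µg protein extract separated by SDS-PAGE and immunoblotted with chemiluminescent detection. Probed for total and phospho-Thr210 PLK1, phospho-Ser10 histone H3, phospho-Thr199 NPM and phospho-Tyr15 CDK1. Total NPM, tubulin and total CDK1 served as loading controls.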

U2OS = test: Effect on cell morphology in human U2OS cells assessed as increased number of rounded cells at 1 uM by time lapse microscopy analysis; assay type: functional, cell-based; conditions: time lower […], time upper 48.0 hrs, TDE = time-dependent effect
NHDF = test: Induction of DNA damage in human NHDF cells assessed as H2AX phosphorylation at 0.5 to 1 uM incubated for 8 hrs followed by compound washout and measured after 24 to 48 hrs by Western blotting analysis; assay type: toxicity, cell-based; conditions: dose 0.5-1 µM
A2780 [16] = test: Induction of mitosis in human A2780 cells xenografted in nu/nu mouse assessed as increased Histone H3 phosphorylation on Ser10 at 60 mg/kg, po administered for 2 to 6 hrs by immunohistochemistry analysis; assay type: functional, organism-based; conditions: time 2-6 hrs
A2780 [17] = test: Induction of mitosis in human A2780 cells xenografted in nu/nu mouse assessed as increased NPM phosphorylation on Thr199 at 60 mg/kg, po administered for 2 to 6 hrs by immunohistochemistry analysis; assay type: functional, organism-based; conditions: time 2-6 hrs

SMILES: CN1CCN(c2ccc(OC(F)(F)F)c(Nc3ncc4c(n3)-c3c(c(C(N)=O)nn3CCO)CC4)c2)CC1 [ONVANSERTIB]
- IC50 [1]: > 10000 nM
- IC50 [2]: > 10000 nM
- IC50 [3]: > 10000 nM
- IC50 [4]: > 10000 nM
- Activity [5]: 114%
- Activity [6]: 58%
- Activity [7]: 133%
- Activity [8]: 85%
- Activity [9]: 125%
- Activity [10]: 73%
- Activity [11]: 64%
- IC50 (U-118-MG): 220 nM
- IC50 (SW-620): 37 nM
- IC50 (COLO-678): 354 nM
- IC50 (TK-10): 1210 nM
- IC50 (RPMI-8226): 128 nM
- IC50 (NCI-H2228): 335 nM
- IC50 [12]: 620 nM
- IC50 (UACC-62): 103 nM
- IC50 (SK-MEL-2): 256 nM
- IC50 (NCI-H929): 63 nM
- Vd [13]: 2.8 L/kg
- Tmax [14]: 2.7 h
- Activity (A2780 [15]): Dose-Dependent Effect
- Activity (U2OS): Tde
- Activity (NHDF): Non-Toxic
- Activity (A2780 [16]): Active
- Activity (A2780 [17]): Active
